This is an account of results in ChEMBL document CHEMBL1125311, “Inhibition of human leukocyte elastase. 4. Selection of a substituted cephalosporin (L-658,758) as a topical aerosol” (J Med Chem, 1992).

pIC50, pKi: −log10 of the molar value.

Data set [1] addresses T1, Neutrophil elastase (Homo sapiens) (UniProt P08246).
T1 sequence (whole entry): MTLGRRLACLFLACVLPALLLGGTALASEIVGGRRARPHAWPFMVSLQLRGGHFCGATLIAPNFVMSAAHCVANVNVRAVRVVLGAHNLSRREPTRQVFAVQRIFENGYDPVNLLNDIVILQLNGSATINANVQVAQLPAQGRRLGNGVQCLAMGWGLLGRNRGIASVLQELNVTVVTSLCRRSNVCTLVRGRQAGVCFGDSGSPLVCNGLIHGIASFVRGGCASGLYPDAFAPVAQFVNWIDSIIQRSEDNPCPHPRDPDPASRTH

Data set [2] concerns Cricetinae gen. sp. The experiment in a line: Compound was evaluated in vivo for inhibition of HLE-induced hemorrhage in hamster lung at 200 microg 4 hr after administration prior to HLE. In kind it is functional, Cricetulus griseus. The essentials:
(§1)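 Hamster duration protocol: 200 μg/animal given intratracheally 60, 120, 180 or 240 min before IT HLE instillation; hemorrhage scored after 3 h as hemoglobin (414 nm) in saline lung lavage, relative to vehicle-treated animals; three animals per point. T50 taken as time at which 50% inhibition is still obtained.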

A short description of data set [3]: Inhibition of elastin solubilization. In kind it is functional.
In data set [4] the test system is Cricetinae gen. sp. The experiment in a line: Compound was evaluated in vivo for inhibition of HLE-induced hemorrhage in hamster lung at 200 microg 2 hr after administration prior to HLE. In kind it is functional, Cricetulus griseus. In short, it runs like this:
as §1

Data set [5] deals with Prothrombin (Homo sapiens) (UniProt P00734). The experiment in a line: Inhibitory activity against Thrombin at 10 min (48 mM conc). In short, it runs like this: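 Human thrombin was assayed colorimetrically with 0.2 mM Tosyl-Gly-Pro-Arg-p-nitroanilide as substrate. Percent inhibition was read at 10 min.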
For another data set, the species on record is Rattus norvegicus. Briefly: Inhibition of lung hemorrhage caused by elastase in an acute reverse passive Arthus reaction in rat at 250 ug/animal (ED50=55 ug). In kind it is functional.
In data set [6] the target is T2, Cathepsin G (Homo sapiens) (UniProt P08311).
T2 sequence (whole entry): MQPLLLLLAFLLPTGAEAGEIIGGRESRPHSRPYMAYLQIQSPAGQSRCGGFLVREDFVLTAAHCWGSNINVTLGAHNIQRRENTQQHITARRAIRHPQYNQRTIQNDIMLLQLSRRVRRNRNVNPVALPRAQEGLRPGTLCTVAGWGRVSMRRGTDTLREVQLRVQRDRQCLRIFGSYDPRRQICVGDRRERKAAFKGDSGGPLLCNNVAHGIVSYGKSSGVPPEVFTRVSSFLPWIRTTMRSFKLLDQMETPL
The experiment in a line: Inhibitory activity against Cathepsin G at 10 min (48 mM conc)using t-Boc-Tyr-ONp as substrate.

Data set [7] concerns Cricetinae gen. sp. The experiment in a line: Inhibitory activity against Human Leukocyte Elastase by Lung Hemorrhage assay. In kind it is functional, Cricetulus griseus.
A further data set concerns the target T3, Papain (Carica papaya) (UniProt P00784).
T3 sequence (whole entry): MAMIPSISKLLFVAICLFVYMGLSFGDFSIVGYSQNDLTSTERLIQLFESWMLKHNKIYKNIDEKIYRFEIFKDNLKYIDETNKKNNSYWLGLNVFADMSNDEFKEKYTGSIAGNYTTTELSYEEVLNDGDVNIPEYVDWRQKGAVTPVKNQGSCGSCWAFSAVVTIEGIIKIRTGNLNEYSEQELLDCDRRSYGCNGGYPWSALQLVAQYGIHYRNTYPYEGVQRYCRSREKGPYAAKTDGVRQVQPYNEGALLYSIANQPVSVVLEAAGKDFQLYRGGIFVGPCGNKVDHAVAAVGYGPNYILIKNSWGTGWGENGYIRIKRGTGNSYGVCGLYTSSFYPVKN
The experiment in a line: Inhibitory activity against Papain at 10 min (48 mM conc). The essentials:
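Papain activity was read at 410 nm as p-nitroanilide release from benzoyl-Arg-p-nitroanilide, in pH 7.5 TES with 0.001 M EDTA, 0.005 M Cys and 10% DMSO. Percent inhibition was taken at 10 min.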

The subject of data set [8] is Cricetinae gen. sp. The experiment in a line: Compound was evaluated in vivo for inhibition of HLE-induced hemorrhage in hamster lung at 10 microg 30 min after administration prior to HLE. In kind it is functional, Cricetulus griseus. In short, it runs like this:
(§2)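 Hamster, intratracheal dosing of compound (per animal) 30 min before IT instillation of 50 μg HLE (50 units in Experimental); hemorrhage read 3 h later: lungs lavaged with saline, hemoglobin in lavage measured at 414 nm. Percent inhibition from drug-treated vs vehicle-treated hemorrhage; three animals per dose and time. Titration at 100, 30, 10, 3 μg/animal gives ED50.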

A short description of data set [9]: Half-life value of the compound. In kind it is ADME. In short, it runs like this:
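Chemical stability: compound dissolved at 1 mg/mL in 0.5 M MOPS, pH 8.0, held at 25 °C in capped vial; aliquots quenched in 2% aqueous TFA and analysed by reverse-phase HPLC over one to two half-lives. Peak areas fit to first-order decay F(t)=A/2^(t/t1/2) to give t1/2.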

Data set [10] has as its system Cricetinae gen. sp. The experiment in a line: Compound was evaluated in vivo for inhibition of HLE-induced hemorrhage in hamster lung at 100 microg 30 min after administration prior to HLE. In kind it is functional, Cricetulus griseus. The essentials:
as §2

The species named for data set [11] is Homo sapiens. The experiment in a line: Inhibitory activity against Complement cascade at 10 min (120 mM conc). In kind it is functional.
In data set [12] the test system is Cricetinae gen. sp. Briefly: Compound was evaluated in vivo for inhibition of HLE-induced hemorrhage in hamster lung at 200 microg 3h after administration prior to HLE. In kind it is functional, Cricetulus griseus. The essentials:
as §1

The test system of data set [13] is Cricetinae gen. sp. The experiment in a line: Compound was evaluated in vivo for inhibition of HLE-induced hemorrhage in hamster lung at 30 microg 30 min after administration prior to HLE. In kind it is functional, Cricetulus griseus. In short, it runs like this: as §2
The test system of data set [14] is Cricetinae gen. sp. Briefly: Compound was evaluated in vivo for inhibition of HLE-induced hemorrhage in hamster lung at 200 microg 1 hr after administration prior to HLE. In kind it is functional, Cricetulus griseus. In short, it runs like this: as §1
Another data set concerns the target Pepsin A (Homo sapiens) (UniProt P0DJD9). Briefly: Inhibitory activity against Pepsin at 48 mM for 10 min. In short, it runs like this: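 Pepsin activity was tracked at 310 nm as hydrolysis of 1 mM Phe-Gly-His-p-NO2-Phe-Phe-Ala-OMe in 0.04 M formate buffer at pH 4.0. Percent inhibition was read at 10 min.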
Data set [15] deals with Cricetinae gen. sp. The experiment in a line: Inhibition of lung hemorrhage at 200 ug/animal. In kind it is functional, Cricetulus griseus. The essentials: as §1
The test system of data set [16] is Cricetinae gen. sp. Briefly: Inhibitory activity against Human Leukocyte Elastase by Lung Hemorrhage assay (Effective dose at 15 microg). In kind it is functional, Cricetulus griseus.
Data set [17] is described as follows: Partion ratio of the compound. In kind it is ADME.
In another data set the target is T4, Neutrophil elastase (Homo sapiens, UniProt P08246).
T4 sequence (P08246 whole entry): T1 sequence (whole entry)
The experiment in a line: Inhibitory activity against HLE at 10 min (48 mM conc).

Data set [18] has as its target Plasminogen (Homo sapiens) (UniProt P00747). The experiment in a line: Inhibitory activity against Plasmin at 10 min (48 mM conc) using 0.2 mM Tosyl-Gly-Pro-Arg-p-nitroanilide as substrate. In short, it runs like this:
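Human plasmin run under the same conditions as the HLE assay, with 0.2 mM Tosyl-Gly-Pro-Arg-p-nitroanilide as substrate. Inhibitor at 48 mM (so in the source). Percent inhibition read at 10 min.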

The species named for data set [19] is Homo sapiens. Briefly: Inhibitory activity against Clotting cascade at 10 min (240 nM conc). In kind it is functional. In short, it runs like this: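 Whole clotting cascade tested with compound at 240 nM; percent inhibition at 10 min.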
Data set [20] deals with T5, Thermolysin (Bacillus thermoproteolyticus) (UniProt P00800).
T5 sequence (whole entry): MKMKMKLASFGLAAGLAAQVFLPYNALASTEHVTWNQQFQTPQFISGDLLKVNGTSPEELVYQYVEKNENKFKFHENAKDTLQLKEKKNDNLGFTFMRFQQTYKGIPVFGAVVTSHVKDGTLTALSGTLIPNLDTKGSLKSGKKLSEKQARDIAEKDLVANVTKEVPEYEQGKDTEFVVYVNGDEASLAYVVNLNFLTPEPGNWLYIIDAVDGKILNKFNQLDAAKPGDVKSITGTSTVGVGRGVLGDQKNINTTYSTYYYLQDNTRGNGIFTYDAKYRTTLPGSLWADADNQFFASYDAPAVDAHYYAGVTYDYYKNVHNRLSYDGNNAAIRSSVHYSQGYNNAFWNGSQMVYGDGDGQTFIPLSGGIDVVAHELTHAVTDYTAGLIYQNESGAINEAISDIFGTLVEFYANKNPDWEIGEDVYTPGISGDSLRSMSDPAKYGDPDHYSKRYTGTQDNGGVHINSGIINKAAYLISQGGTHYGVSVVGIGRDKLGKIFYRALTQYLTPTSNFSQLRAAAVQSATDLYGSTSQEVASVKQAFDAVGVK
Briefly: Inhibitory activity against Thermolysin at 10 min (48 mM conc). The essentials: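 Thermolysin cleaved 0.2 mM Suc-Ala-Ala-Phe-AMC in pH 7.5 TES with excess leucine aminopeptidase. Released 7-amino-4-methylcoumarin was read by fluorescence (ex 383, em 455). Percent inhibition was taken at 10 min.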

Pepsin A (Homo sapiens), sequence (P0DJD9 63-388 limits assumed): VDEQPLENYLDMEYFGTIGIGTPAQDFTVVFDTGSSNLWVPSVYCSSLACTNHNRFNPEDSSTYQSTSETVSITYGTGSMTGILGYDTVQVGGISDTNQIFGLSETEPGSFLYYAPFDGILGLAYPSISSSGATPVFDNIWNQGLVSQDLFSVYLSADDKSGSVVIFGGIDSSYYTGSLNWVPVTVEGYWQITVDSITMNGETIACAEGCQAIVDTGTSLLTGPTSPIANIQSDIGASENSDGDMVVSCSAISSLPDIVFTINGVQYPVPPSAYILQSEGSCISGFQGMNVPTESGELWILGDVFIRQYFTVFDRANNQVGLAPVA
Plasminogen (Homo sapiens), sequence (P00747 97-580 limits assumed): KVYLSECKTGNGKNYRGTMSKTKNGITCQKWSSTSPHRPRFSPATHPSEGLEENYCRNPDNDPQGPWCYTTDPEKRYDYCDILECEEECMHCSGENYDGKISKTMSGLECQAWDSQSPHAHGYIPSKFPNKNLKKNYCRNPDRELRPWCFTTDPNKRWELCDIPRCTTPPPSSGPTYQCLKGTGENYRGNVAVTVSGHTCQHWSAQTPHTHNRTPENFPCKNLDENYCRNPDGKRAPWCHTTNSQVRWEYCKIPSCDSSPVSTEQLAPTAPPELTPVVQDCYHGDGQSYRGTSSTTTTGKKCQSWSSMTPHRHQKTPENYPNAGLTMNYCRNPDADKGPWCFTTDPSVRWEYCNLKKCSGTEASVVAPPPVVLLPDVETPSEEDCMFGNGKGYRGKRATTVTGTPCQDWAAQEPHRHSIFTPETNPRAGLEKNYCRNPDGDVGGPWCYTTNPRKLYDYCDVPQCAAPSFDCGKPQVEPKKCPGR
Plasminogen (Homo sapiens), sequence (P00747 581-810 limits assumed): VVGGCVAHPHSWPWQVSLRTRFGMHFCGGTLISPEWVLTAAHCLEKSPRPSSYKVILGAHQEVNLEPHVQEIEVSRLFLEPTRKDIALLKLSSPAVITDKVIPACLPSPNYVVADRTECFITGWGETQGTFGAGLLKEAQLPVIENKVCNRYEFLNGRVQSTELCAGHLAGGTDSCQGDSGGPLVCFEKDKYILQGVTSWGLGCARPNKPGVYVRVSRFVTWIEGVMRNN

One may read the Inhibition as the drop in the measured response relative to a control, in per cent. As usually defined, the pIC50 is the negative decadic logarithm of the IC50, by convention in mol/L. Lower therefore signals a large IC50. For orientation: inhibition means the change of the read-out against control, counted positive when it falls. A word on the half-life: it is how long it takes for the measured level to halve. Read a high half-life as slow decline. What is called pKi is the Ki on a negative log10 scale, so that one unit is a factor of ten. Lower therefore signals a high Ki. `CO[C@H]1C(=O)N2C(C(=O)N3CCC[C@H]3C(=O)O)=C(COC(C)=O)CS(=O)(=O)[C@H]12`: in data set [1], the k obs / 1 is 3800 M⁻¹ s⁻¹. Further, the Inhibition turned out to be 32% with Cricetinae gen. sp. [2]; 97% with Cricetinae gen. sp. [4]; 87% in the data set listed under Rattus norvegicus; 70% in the data set on Cricetinae gen. sp. [7]; 77% with Cricetinae gen. sp. [8]; 93% with Cricetinae gen. sp. [10]. The Inhibition in the data set filed under Homo sapiens [11] is recorded as 6%; with Cricetinae gen. sp. [12] it was 78%; in the data set with Cricetinae gen. sp. [13], 86%; with Cricetinae gen. sp. [14], 99%; in the data set filed under Homo sapiens [19], -8%. For the same compound, the pIC50 in [3] is 6.30. For the same compound, the inhibition in data set [5] came to 0%; in data set [6] it was 18%; at Papain (Carica papaya), 0%; against Pepsin A (Homo sapiens), 0%; in data set [18] it was 14%; in data set [20], 0%. In data set [9], the half-life was 21 h. In the data set on Cricetinae gen. sp. [15], this compound showed a T50 of 185 min. For the same compound, the ED50 in the data set with Cricetinae gen. sp. [16] is 30 µg. Moreover, in data set [17], the Partition ratio worked out at 2. Moreover, the pKi at Neutrophil elastase is 5.77.
